# This sample holds only a part of the variants without activity.
# B1: tRNA (parent)
# chain: GUUCCGUUGGCGUAAUGGUAACGCGUCUCCCUCCUAAGGAGAAGACUGCGGGUUCGAGUCCCGUACGGAACG
# Variants of: B1
# Experiment: yeast fitness relative to wild type (ratio to wild type); higher = fitter; tRNA-Arg(CCU), competitive growth, 37 C, YPD
# Procedure, shortened: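 Variants of the tRNA-Arg(CCU) gene were chemically synthesised with a 3% per-site mutation rate across 69 sites and placed at the native genomic locus in Saccharomyces cerevisiae. Six parallel replicates of the pooled strains were competed in YPD at 37°C for 24 hours, and gene amplicons from the start and end populations were read by 100-nucleotide paired-end sequencing. Darwinian fitness relative to wild type was derived from changes in genotype frequencies. Genotypes required ≥ 100 starting reads, and estimates < 0.5 were set to 0.5.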
row,Variant,yeast fitness
1,GAUCCGUUGGCGUAAUGGUAACGCGUCUCCCUCCUUAGGAGAAGACUGCGGGUUCGAGUCCCGUACGGAACG [U2A A36U],0.596
2,GAUCCGUUGGCGUAAUGGUGACGCGUCUCCAUCCUAAGGAGAUGACUGCGGGUUCGAGUCACGUACGGAACG [U2A A20G C31A A43U C61A],≤ 0.5
3,GAUCCGUUGGCGUAAUGGUAGCGCGUCUCCCUCCUAAGGAAAGGACUGCGGGUUCGAGUCCCGUACGGAACG [U2A A21G G41A A43G],≤ 0.5
4,GAUCCGUUGGCGUAAUGGUCACGCGUCUCCCUCCUAAGGGGAAGACUGCGGGUUCGAGUCCCGUACGGAACG [U2A A20C A40G],0.633
5,GAUCCGUUGGCGUAAUGGUAACGCGUCUCCCUCCUAGGGAGAAGACUGCGGGUUUGAGUCCCGUACGGAACG [U2A A37G C55U],≤ 0.5
6,GAUCCGUUGGCGUAAUGGUUACGCGUCUCACUCCUUAGGAGAAGACUGCGGGUUCGAGUUCCGUACGGCACG [U2A A20U C30A A36U C60U A69C],≤ 0.5
7,GAUCCGUUGGCGUAAUGGUAUCGCGUCUCCCUCCUAAGGAGAAGACUGCGGGUUCGAGUCCCGUACGGAACG [U2A A21U],0.686
8,GAUCCGUUGGCGUAAUGGUAACGCGUCUCCCUCCUAAGGUGAAGACUGCGGGUUCGAGUCCCGUCCGGAACG [U2A A40U A65C],≤ 0.5
9,GAUCCGUUGGCGUUAUGGUAACGCGUCUCCCUCCUAAGGAGAAGAUUGCGGGUUCGAGUCCCGUACGGAACG [U2A A14U C46U],0.595
10,GAUCCGUUGGCGUAAUGGUCACGCGUCUCCCUCCUAAGGAGAAGACUGCGGGUUCGAGUCCCGUACGUAACG [U2A A20C G68U],1.01
11,GAUCCGUUGGCGUAAUGGUAACGCGUCUCCCUCCUGAGGAGAAGACUGAGGGUUCGAGUCCCGUACGGAACG [U2A A36G C49A],≤ 0.5
12,GAUCCGUUGGCGUACUGGUAACGCGUCUCCCUCCUAAGGAGAAGACUGCGGGUUCGAGUCCCGUACGGAACG [U2A A15C],0.685
13,GAUCCGUUGGCGUAUUGGUAACGCGUCUCCCUCCUAAGGAGAAGACUGCGGGUUCGAGUCCCGUACGGAACG [U2A A15U],0.753
14,GAUCCGUUGGCGUAAUGGUACCGCGUCUUCCUCCUAAGGAGAAGACUGCGGCUUCGAGUCCCGUACGGAACG [U2A A21C C29U G52C],≤ 0.5
15,GAUCCGUUGGCGUAAUGGUAUCGCGUCUCCCUCCUAAGGAGGAGACUGCGGGUUCGAGUCCCGUACGGAACG [U2A A21U A42G],≤ 0.5
16,GAUCCGUUGGCGUAAUGGUCACGCGUCUCCCUCCUAAGGAGAAGACUGCGGGUUUGAGUCCCGUACGGAACG [U2A A20C C55U],0.582
17,GAUCCGUUGGCGUAUUGGUAACGCGUUUCACUCCUAAGGACAAGACUGAGGGUUGGAGUCACGUACGGAACG [U2A A15U C27U C30A G41C C49A C55G C61A],≤ 0.5
18,GAUCCGUUGGCGUUAUGGUAACGCGUCUGCCUCCUAAGGAGAACACUGCGGGUUCGAGUCCCGUACGGAACG [U2A A14U C29G G44C],0.534
19,GAUCCGUUGGCGUAAUGGUGACGCGUCUCCCUCCUAAGGAGAAGACUGCGGGUUGGAGUCCCGUACGGAACG [U2A A20G C55G],0.537

row,Variant,yeast fitness
1,GAUCCGUUGGCGUACUGGUAACGCGUCUCGCUCCUAAGGAGAAGACUGCGGGUUCGAGUCCCGUACCGAACG [U2A A15C C30G G67C],≤ 0.5
2,GAUCCGUUGGCGUAAUGGUGACGCGUCUACCUCCUAAGGAGAAGUCUGCGGGUUCGAGUCCCGUACGGAACG [U2A A20G C29A A45U],0.538
3,GAUCCGUUGGCGUAAUGGUAGCGCGUCUCCCUCCUAAGGAGAACACUGCGGGUUCGAGGCUCGUACGGAACG [U2A A21G G44C U59G C61U],≤ 0.5
4,GAUCCGUUGGCGUAAUGGUGACGCGUGUCCCUCCUAAGGAGAAGACUGCGGGUUCGAGUCCCGUACGGAACG [U2A A20G C27G],≤ 0.5
5,GAUCCGUUGGCGUUAUGGUAACGCGUCUCCCUCCUAAGGAGAAGACUGCGGGUUCGAGUCCCGUACGGAACG [U2A A14U],0.682
6,GAUCCGUUGGCGUAAUGGUAGCGCGUCUUCCUCCUAAGGUGAAGACUGGGGGUUCGAGUCCCGUACGGAACG [U2A A21G C29U A40U C49G],≤ 0.5
7,GAUCCGUUGGCGUAAUGGUAGCGCGUCUUCCUCCUAAGGUGAAGACUGCGGGUUCGAGUCCCGUACGGUACG [U2A A21G C29U A40U A69U],0.59
8,GAUCCGUUGGCGUAAUGGUUCCGCGUUUCCCUACUAAGGAGAAGACUGCGGGUUCGAGUCCCGUACGGACCG [U2A A20U A21C C27U C33A A70C],0.528
9,GAUCCGUUGGCGUAAUGGUGACGCGUCUCCCUCCUAAGGAGAAGACUGCGGGUUCGAGUCCCGUACGGAACG [U2A A20G],0.838
10,GAUCCGUUGGCGUAAUGGUCACGCGUCUCCCUCCUAAGGAGAAGACUGCGGGUUCGAGUCCCGUACGGAACG [U2A A20C],0.928
11,GAUCCGUUGGCGUAUUGGUAACGCGUCUCCCUCAUAAGCCGAAGACUGCGGGUUCCAGUCGGGUACGCAACG [U2A A15U C34A G39C A40C G56C C61G C62G G68C],≤ 0.5
12,GAUCCGUUGGCGUAAUGGUCACGCGUCUCCCUCCUAGGGAGAAGACUGCGGGUUCGAGUCCCGUACGGAACG [U2A A20C A37G],0.529
13,GAUCCGUUGGCGUAAUGGUAGCGCGUCUGCCUCCUAAGGAGAAGACUGAGGGUUCGAGUCCCGUACAGAACG [U2A A21G C29G C49A G67A],≤ 0.5
14,GAUCCGUUGGCGUAAUGGUAGCGCGUCUCCCUCCUUAGGAGAAGACUGCGGGUUCGAGUCCCGUACGGAACG [U2A A21G A36U],0.624
15,GAUCCGUUGGCGUCAUGGUAACGCGUCUCUCUCGUAAGGAGAAGACUGCGAGUUCGAGUCCCGUACGGAACG [U2A A14C C30U C34G G51A],≤ 0.5
16,GAUCCGUUGGCGUACUGGUAACGCGUCUCCCUCCUAAGGAGAAGACCGCGGGUUCGAGUCCCGUACGGAACG [U2A A15C U47C],≤ 0.5
17,GAUCCGUUGGCGUAAUGGUACCGCGUCUCACUCCUAAGGAGAAGACUGAGGGUUCGAGUCCCGUACGGAACG [U2A A21C C30A C49A],≤ 0.5
18,GAUCCGUUGGCGUACUGGUAACGCGUCUCGCUCCUAAGGAGAAGACUGCGGGUUCGAGUCCCGUACGGAACG [U2A A15C C30G],≤ 0.5
19,GAUCCGUUGGCGUGAUGGUAAGGCGUCUCGCUCCUAAGGAGAAGACAGCGGGUUCGAGUCCCGUACGGAACG [U2A A14G C22G C30G U47A],≤ 0.5
